The source made the active and inactive calls. The rule behind the calls is not given here.
Columns and labels:
[1] = Toxicity in african green monkey Vero cells by alamar blue assay; assay type: cell-based; details: chlorocebus sabaeus, read-out: LD50 (the source's name)
How it was run: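 Semiconfluent Vero cells (1 × 10^4/well; DMEM, 10% heat-inactivated FCS, 2 mM glutamine, penicillin/streptomycin) exposed to compound dilutions (3.9-500 µM series) with Alamar Blue for 24 h, 37 °C, 5% CO2. Controls are medium, AB and drug blanks, plus cells with DMSO. Percent AB reduction is read from absorbance at 570/600 nm against the DMSO control by the manufacturer's formula. LD50 reported as mean ± SEM.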

Vero [2] = test: Inhibition of serine protease in excreted-secreted products fraction of […] secretion proteins of Toxoplasma gondii RH tachyzoites infected in african green monkey Vero cells by SDS-PAGE and zymography; assay type: cell-based
How it was run: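 Tachyzoites (6 × 10^7 in 100 µL serum-free DMEM) pretreated 15 min at room temperature with compound at various concentrations. Micronemal secretion induced at 37 °C with 200 mM ethanol and stopped on ice after centrifugation. The ESP fraction was run in nonreducing 12% SDS-PAGE containing 0.1% gelatin at 90 V, 4 °C. Gel washed in 2.5% Triton X-100, developed overnight at 37 °C in Tris/CaCl2 pH 6.8 and Coomassie-stained; cleared bands read as activity.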

Toxoplasma gondii [3] = test: Antimicrobial activity against Toxoplasma gondii RH tachyzoites assessed as inhibition of parasite invasion of african green monkey Vero cells pretreated for 1 hr before cell infection measured 24 hrs post infection; assay type: functional; details: read-out: ID50 (the source's name)
How it was run: (§1)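 Purified RH tachyzoites (2.5 × 10^5) pretreated 1 h at 37 °C in medium with compound (250-15.6 µM) or DMSO control. They then infected semiconfluent Vero cells at 10 parasites/cell (37 °C, 5% CO2), after which medium was replaced. Slides fixed in methanol at 24 or 48 h and stained with Diff-Quick. Percentage parasitism from 500 cells per slide by light microscopy; three repeats; mean ± SEM; ID50 reported.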

Toxoplasma gondii [4] = test: Antimicrobial activity against Toxoplasma gondii RH tachyzoites assessed as inhibition of parasite invasion of african green monkey Vero cells pretreated for 1 hr before cell infection measured 24 to 48 hrs post infection; assay type: functional
How it was run: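 RH tachyzoites (mouse ascites, passaged in Vero cells, needle- and 5 µm filter-purified), 2.5 × 10^5 pretreated 1 h at 37 °C in medium with compound (250-15.6 µM) or DMSO control. They then infect semiconfluent Vero cells at 10 parasites/cell, 37 °C, 5% CO2. Medium is replaced. Slides are methanol-fixed and Diff-Quick stained at 24 and 48 h. Percent parasitised is scored by light microscopy in 500 cells/slide, three repeats, mean ± SEM, giving ID50.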

Toxoplasma gondii [5] = test: Antimicrobial activity against Toxoplasma gondii RH tachyzoites assessed as inhibition of parasite gliding motility pretreated for 15 mins; assay type: functional
How it was run: (§2)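 RH-strain tachyzoites (passaged in Balb/c mice and Vero cells, filter-purified) pretreated 15 min at 37 °C with compound at 50, 25 or 10 µM; DMSO at maximum solvent level as control. Slides coated with 0.1% poly-L-lysine in PBS pH 7.2. Fixed in 4% formaldehyde/0.02% glutaraldehyde, stained with anti-SAG-1 (P30) mAb 1/50 plus FITC anti-IgG 1/100; trail number and length scored by confocal microscopy.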

Toxoplasma gondii [6] = test: Antimicrobial activity against Toxoplasma gondii RH tachyzoites assessed as inhibition of parasite invasion of african green monkey Vero cells pretreated for 1 hr before cell infection measured 48 hrs post infection; assay type: functional; details: read-out: ID50 (the source's name); how it was run: as §1
Toxoplasma gondii [7] = test: Cytopathic effect against Toxoplasma gondii RH extracellular tachyzoites infected in african green monkey Vero cells assessed as induction of morphological changes at 25 uM after 8 hrs by electron microscopy; assay type: functional, organism-based
How it was run: (§3)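 Purified extracellular tachyzoites exposed to 25 µM compound for 4 or 8 h. Fixed in 2.5% glutaraldehyde in cacodylate buffer, postfixed 30 min in 1% buffered OsO4, dehydrated and embedded in Spurr resin. Ultrathin sections stained with 8% uranyl acetate then 0.2% lead citrate and examined by transmission electron microscopy.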

Toxoplasma gondii [8] = test: Antimicrobial activity against Toxoplasma gondii RH tachyzoites assessed as inhibition of parasite gliding motility at 25 uM pretreated for 15 mins; assay type: functional; how it was run: as §2
Toxoplasma gondii [9] = test: Cytopathic effect against Toxoplasma gondii RH extracellular tachyzoites infected in african green monkey Vero cells assessed as induction of morphological changes at 25 uM after 4 hrs by electron microscopy; assay type: functional, organism-based; how it was run: as §3
Vero [10] = test: Inhibition of serine protease in excreted-secreted products fraction of Toxoplasma gondii RH tachyzoites infected in african green monkey Vero cells by SDS-PAGE and zymography; assay type: cell-based
How it was run: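 Purified tachyzoites (6 × 10^7/100 µL DMEM without serum) pretreated 15 min at room temperature with compound at various concentrations. Micronemal secretion is induced at 37 °C with 200 mM ethanol, then the parasites are pelleted and secretion stopped on ice. The ESP fraction goes in nonreducing sample buffer onto 12% SDS-PAGE with 0.1% gelatin, run at 90 V, 4 °C. The gel gets 2.5% Triton X-100 for 60 min, then develops overnight at 37 °C (50 mM Tris-HCl, 10 mM CaCl2, pH 6.8). Coomassie stain.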

Toxoplasma gondii [11] = test: Cytopathic effect against Toxoplasma gondii RH intracellular tachyzoites infected in african green monkey Vero cells assessed as induction of morphological changes at 25 uM by electron microscopy; assay type: functional, organism-based
How it was run: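 Vero cultures infected 24 h, then treated with 25 µM compound for 8 h. Fixed in 2.5% glutaraldehyde in cacodylate buffer, scraped, postfixed 30 min in 1% OsO4 and embedded in Spurr resin. Sections stained with uranyl acetate and lead citrate and viewed by TEM.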

Toxoplasma gondii [12] = test: Antimicrobial activity against Toxoplasma gondii RH tachyzoites assessed as inhibition of parasite gliding motility at 10 uM pretreated for 15 mins; assay type: functional; how it was run: as §2
Toxoplasma gondii [13] = test: Antimicrobial activity against Toxoplasma gondii RH tachyzoites assessed as inhibition of parasite gliding motility at 50 uM pretreated for 15 mins; assay type: functional; how it was run: as §2

| Structure (SMILES) | CC50 [1] [µM] | inhibition (Vero [2]) | IC50 (Toxoplasma gondii [3]) [µM] | inhibition (Toxoplasma gondii [4]) | inhibition (Toxoplasma gondii [5]) | inhibition (INH) (Toxoplasma gondii [5]) [%] | IC50 (Toxoplasma gondii [6]) [µM] | inhibition (Toxoplasma gondii [7]) | inhibition at 25 µM (Toxoplasma gondii [8]) [%] | inhibition (Toxoplasma gondii [9]) | inhibition (Vero [10]) | inhibition (Toxoplasma gondii [11]) | inhibition at 10 µM (Toxoplasma gondii [12]) [%] | inhibition at 50 µM (Toxoplasma gondii [13]) [%] |
| --- | --- | --- | --- | --- | --- | --- | --- | --- | --- | --- | --- | --- | --- | --- |
| NCCc1ccc(S(=O)(=O)F)cc1 | 36.9 | – | – | – | – | – | – | – | – | – | – | – | – | – |
| CC1(C)CC[C@]2(C(=O)O)CC[C@]3(C)C(=CC[C@@H]4[C@@]5(C)C[C@@H](O)[C@H](O)C(C)(C)[C@@H]5CC[C@]43C)[C@@H]2C1 [MASLINIC ACID] | 237 | Active | 46 | Dose-dependent effect | Dose-dependent effect | 100 | 8 | Active | 59.7 | Active | Dose-dependent effect | Active | 58.8 | ≥ 100 |
| O=S(=O)(F)Cc1ccccc1 [PHENYLMETHYLSULFONYLFLUORIDE] | 133 | – | – | – | – | – | – | – | – | – | Dose-dependent effect | – | – | – |
